Activity calls are given as the source filed them. No cut-off for these calls is given here.
Tests used:
[1] = molecular target: Glutamate NMDA receptor; GRIN1/GRIN2B (Homo sapiens, UniProt Q05586+Q13224); assay: Inhibition of NMDA-evoked increased intracellular [Ca2+] in cells expressing NR1/NR2B receptor; assay type: cell-based
[2] = molecular target: Glutamate [NMDA] receptor; assay: Inhibition of [3H]-Ro-25-6981 binding to NMDA receptor; assay type: protein-complex assay
[3] = system: Mus musculus; assay: In vivo analgesic activity was tested using formalin test in mouse upon p.o. administration; assay type: functional; conditions: po
Summary of the method: (§1)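 Mice were pretreated orally with the compound suspended in 5% Tween-80, then given formalin into the hindpaw. Licking was counted 20–25 min after the formalin injection. Percentage inhibition was calculated for each dose, and the dose giving a half-maximal effect (ED50) was determined.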

[4] = system: Mus musculus; assay: In vivo analgesic activity was tested using formalin test in mouse upon s.c. administration; assay type: functional; conditions: sc
[5] = system: Mus musculus; assay: In vivo analgesic activity was tested using formalin test in mouse upon p.o. administration; IA is inactive; assay type: functional, organism-based; summary of the method: as §1
[6] = system: Mus musculus; assay: In vivo analgesic activity was tested using formalin test in mouse upon i.p. administration; assay type: functional; conditions: ip
Summary of the method: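 Mice were pretreated intraperitoneally before formalin injection into the hindpaw. Licking behaviour was counted 20–25 min after the formalin injection. Percentage inhibition was calculated per dose, and the ED50 (the dose producing a half-maximal effect) was derived.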

Glutamate NMDA receptor; GRIN1/GRIN2B, sequence (Q13224 whole entry, other chains not shown): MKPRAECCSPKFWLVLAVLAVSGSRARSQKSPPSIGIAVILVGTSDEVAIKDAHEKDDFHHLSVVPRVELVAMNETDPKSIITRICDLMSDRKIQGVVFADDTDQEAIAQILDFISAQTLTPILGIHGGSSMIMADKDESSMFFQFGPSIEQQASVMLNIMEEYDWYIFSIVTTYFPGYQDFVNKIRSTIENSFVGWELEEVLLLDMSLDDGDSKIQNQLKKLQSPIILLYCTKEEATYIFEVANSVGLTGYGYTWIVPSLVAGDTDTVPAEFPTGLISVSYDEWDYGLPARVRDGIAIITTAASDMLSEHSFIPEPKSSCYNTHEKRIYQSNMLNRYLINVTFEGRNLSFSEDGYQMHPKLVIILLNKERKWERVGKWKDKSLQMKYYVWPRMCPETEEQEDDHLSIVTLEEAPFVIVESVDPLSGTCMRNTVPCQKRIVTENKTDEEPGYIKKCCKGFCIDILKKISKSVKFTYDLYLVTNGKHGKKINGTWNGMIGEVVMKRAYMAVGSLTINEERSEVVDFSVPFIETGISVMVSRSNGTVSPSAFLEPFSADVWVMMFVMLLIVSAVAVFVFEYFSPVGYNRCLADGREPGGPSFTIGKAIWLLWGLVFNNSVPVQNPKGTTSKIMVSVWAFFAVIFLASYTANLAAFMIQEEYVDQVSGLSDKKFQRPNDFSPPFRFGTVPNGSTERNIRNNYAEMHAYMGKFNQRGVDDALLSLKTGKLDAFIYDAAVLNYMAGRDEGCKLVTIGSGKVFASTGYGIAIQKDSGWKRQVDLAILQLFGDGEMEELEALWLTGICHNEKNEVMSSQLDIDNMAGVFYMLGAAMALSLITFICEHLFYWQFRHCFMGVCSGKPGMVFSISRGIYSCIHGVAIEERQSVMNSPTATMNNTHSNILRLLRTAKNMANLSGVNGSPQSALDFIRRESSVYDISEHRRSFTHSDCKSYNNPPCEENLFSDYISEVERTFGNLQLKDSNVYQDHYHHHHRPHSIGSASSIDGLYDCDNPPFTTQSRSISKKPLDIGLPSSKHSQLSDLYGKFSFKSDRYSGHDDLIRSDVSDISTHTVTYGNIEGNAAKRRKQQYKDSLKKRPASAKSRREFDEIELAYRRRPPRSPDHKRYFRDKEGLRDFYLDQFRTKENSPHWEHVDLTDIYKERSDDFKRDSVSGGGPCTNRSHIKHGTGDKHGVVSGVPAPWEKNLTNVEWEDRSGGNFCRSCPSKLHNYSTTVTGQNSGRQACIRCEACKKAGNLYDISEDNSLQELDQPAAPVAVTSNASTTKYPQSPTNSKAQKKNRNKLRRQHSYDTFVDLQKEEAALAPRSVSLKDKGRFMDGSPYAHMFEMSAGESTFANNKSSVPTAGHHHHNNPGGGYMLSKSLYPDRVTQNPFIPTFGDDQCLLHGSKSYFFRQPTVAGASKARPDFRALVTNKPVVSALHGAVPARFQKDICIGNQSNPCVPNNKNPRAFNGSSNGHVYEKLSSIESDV

| Structure (SMILES) | IC50 [1] | IC50 [2] | ED50 [3] | ED50 [4] | ED50 [5] | ED50 [6] |
| --- | --- | --- | --- | --- | --- | --- |
| O=C(CCN1CCC(Cc2ccc(F)cc2)CC1)c1ccc2nc(O)oc2c1 | 48 nM | 8 nM | 3.7 mg/kg |  |  |  |
| O=C(Nc1ccc2[nH]c(=O)[nH]c2c1)C(=O)N1CCC(Cc2ccc(F)cc2)CC1 | 2 nM | 5 nM | > 20 mg/kg |  |  |  |
| Cc1ccc(OC2CCN(C(=O)C(=O)Nc3ccc4nc(S)[nH]c4c3)CC2)cc1 | 10 nM | 131 nM | > 20 mg/kg |  |  |  |
| O=C(Nc1ccc2[nH]c(=O)oc2c1)C(=O)N1CCC(Oc2ccc(Cl)cc2)CC1 | 7 nM | 40 nM | 4.4 mg/kg |  |  |  |
| C[C@@H]([C@@H](O)c1ccc(O)cc1)N1CCC(O)(c2ccccc2)CC1 [TRAXOPRODIL] |  |  | > 20 mg/kg | > 20 mg/kg |  |  |
| O=C(Nc1ccc2[nH]c(=O)oc2c1)C(=O)N1CCC(Cc2ccc(F)cc2)CC1 [RADIPRODIL] | 4 nM | 6 nM | 7.7 mg/kg |  |  |  |
| O=C(Nc1ccc2[nH]c(=O)[nH]c2c1)C(=O)N1CCC(Oc2ccc(Cl)cc2)CC1 | 8 nM | 26 nM | > 20 mg/kg |  |  |  |
| Cc1ccc(CC2CCN(C(=O)C(=O)Nc3ccc4c(c3)OCC(=O)N4)CC2)cc1 | 18 nM | 17 nM | 10 mg/kg |  |  |  |
| Cc1ccc(OC2CCN(C(=O)C(=O)Nc3ccc4[nH]c(=O)sc4c3)CC2)cc1 | 8 nM | 17 nM | 0.2 mg/kg |  |  |  |
| Cc1ccc(CC2(O)CCN(CCOc3ccc(O)cc3)CC2)cc1 | 5 nM |  |  |  | inactive | 5.9 mg/kg |
| C[C@@H](CN1CCC(Cc2ccccc2)CC1)[C@@H](O)c1ccc(O)cc1 |  |  |  |  | inactive | 5.1 mg/kg |
| Cc1ccc(CC2CCN(C(=O)C(=O)Nc3ccc4c(c3)CC(=O)N4)CC2)cc1 | 15 nM | 54 nM | 0.5 mg/kg |  |  |  |
| O=c1[nH]c2ccc([S+]([O-])CCN3CCC(Cc4ccc(F)cc4)CC3)cc2o1 (configuration not stated) [BESONPRODIL] |  |  | 2.4 mg/kg |  |  |  |

Further lines, with some results ahead:

| IC50 [1] | IC50 [2] | Structure (SMILES) | ED50 [3] | ED50 [4] | ED50 [5] | ED50 [6] |
| --- | --- | --- | --- | --- | --- | --- |
| 42 nM |  | O=C(c1cc2cc(O)ccc2[nH]1)N1CCC(Cc2ccccc2)CC1 | 1.4 mg/kg |  |  |  |
| 29 nM | 139 nM | O=C1Nc2ccc(NC(=O)C(=O)N3CCC(Cc4ccccc4)CC3)cc2CO1 | < 0.1 mg/kg |  |  |  |
| 3 nM | 8 nM | O=C(Nc1ccc2[nH]c(=O)oc2c1)C(=O)N1CCC(Cc2ccccc2)CC1 | 0.9 mg/kg |  |  |  |
| 9 nM | 17 nM | O=C(Nc1ccc2[nH]c(=O)sc2c1)C(=O)N1CCC(Cc2ccccc2)CC1 | 0.4 mg/kg |  |  |  |
| 6 nM | 4 nM | O=C(Nc1ccc2[nH]c(=O)[nH]c2c1)C(=O)N1CCC(Cc2ccccc2)CC1 | 14 mg/kg |  |  |  |
| 31 nM | 16 nM | O=C(Nc1ccc(O)cc1)C(=O)N1CCC(Cc2ccccc2)CC1 | 9.4 mg/kg |  |  |  |

Reference: ChEMBL document CHEMBL1137121, “Oxamides as novel NR2B selective NMDA receptor antagonists” (Bioorg Med Chem Lett, 2004)
